Measured values from article PMC7564327 (Acta Pharmaceutica Sinica. B, 2020).

How the values were obtained:
[1] = Tissue distribution of TDE in mice; details: oral 20 mg/kg TDE with 20 mg/kg IPT, 20 mg/kg ISP or 200 mg/kg AD extract, 1, 2 and 4 h; for accumulation of TDE in kidney vs TDE alone / accumulation of TDE in liver vs TDE alone: P < 0.05
[2] = target: T1, hOATP1B3 (Homo sapiens, UniProt Q9NPD5); test: Inhibition of 3H-ES uptake in HEK293-hOATP1B3 cells; type: in vitro ADME; details: 100 μmol/L IPT, ISP; 100 μg/mL AD extract; substrate 3H-ES
T1 sequence (Q9NPD5 1-702): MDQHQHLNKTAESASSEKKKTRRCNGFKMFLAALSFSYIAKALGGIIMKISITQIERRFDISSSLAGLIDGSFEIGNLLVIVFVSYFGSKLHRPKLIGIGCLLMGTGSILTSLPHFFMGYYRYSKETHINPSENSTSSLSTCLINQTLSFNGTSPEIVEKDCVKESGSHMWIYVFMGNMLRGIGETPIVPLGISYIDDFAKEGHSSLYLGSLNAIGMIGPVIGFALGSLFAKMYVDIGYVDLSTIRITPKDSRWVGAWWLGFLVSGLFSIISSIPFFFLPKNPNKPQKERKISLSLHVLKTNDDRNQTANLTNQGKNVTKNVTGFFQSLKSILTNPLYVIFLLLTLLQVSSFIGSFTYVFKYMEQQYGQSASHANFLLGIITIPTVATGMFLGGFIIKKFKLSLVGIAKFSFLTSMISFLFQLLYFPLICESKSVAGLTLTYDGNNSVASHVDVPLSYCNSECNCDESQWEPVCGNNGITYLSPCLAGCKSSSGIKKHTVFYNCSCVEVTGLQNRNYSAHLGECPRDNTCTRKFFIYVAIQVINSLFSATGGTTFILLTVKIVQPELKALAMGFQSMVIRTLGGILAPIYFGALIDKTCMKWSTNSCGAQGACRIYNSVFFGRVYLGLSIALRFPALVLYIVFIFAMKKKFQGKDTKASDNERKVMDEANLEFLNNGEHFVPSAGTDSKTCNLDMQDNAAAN
How it was run: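 HEK293 cells stably overexpressing the human transporter, grown in DMEM with 10% FBS and penicillin/streptomycin at 5% CO₂, then seeded in 24-well plates and used at confluence. Cells incubated at 37 °C for 2 min with 50 nmol/L ³H-estrone sulfate, with or without test compound or extract; final DMSO below 0.5%. Stopped by three cold DPBS washes, lysed in 0.1 mol/L NaOH, and counted by liquid scintillation (DPM).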

[3] = test system: mice kidney slices; test: In vitro uptake of TDE in mice kidney slices; type: in vitro ADME, Kunming mice; details: TDE 10 μmol/L
How it was run: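 Kunming mice (20–25 g, fasted 12 h) were anaesthetised with urethane, and kidney or liver was decapsulated into ice-cold oxygenated buffer at pH 7.5. Slices of about 30 mg were preincubated 5 min under carbogen at 4 or 37 °C. They were then incubated with 10 μmol/L test compound for 5, 10 or 30 min, with or without reference OAT1/OAT3 or OATP inhibitors or co-ingredients. Slices were then washed, blotted, weighed and homogenised, then extracted with methanol and an internal standard for HPLC–MS.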

[4] = target: T2, hOATP1B1 (Homo sapiens, UniProt Q9Y6L6); test: Cellular uptake and kinetics in HEK293-hOATP1B1 vs Mock cells; type: in vitro ADME; details: 100 μmol/L
T2 sequence (Q9Y6L6 1-691): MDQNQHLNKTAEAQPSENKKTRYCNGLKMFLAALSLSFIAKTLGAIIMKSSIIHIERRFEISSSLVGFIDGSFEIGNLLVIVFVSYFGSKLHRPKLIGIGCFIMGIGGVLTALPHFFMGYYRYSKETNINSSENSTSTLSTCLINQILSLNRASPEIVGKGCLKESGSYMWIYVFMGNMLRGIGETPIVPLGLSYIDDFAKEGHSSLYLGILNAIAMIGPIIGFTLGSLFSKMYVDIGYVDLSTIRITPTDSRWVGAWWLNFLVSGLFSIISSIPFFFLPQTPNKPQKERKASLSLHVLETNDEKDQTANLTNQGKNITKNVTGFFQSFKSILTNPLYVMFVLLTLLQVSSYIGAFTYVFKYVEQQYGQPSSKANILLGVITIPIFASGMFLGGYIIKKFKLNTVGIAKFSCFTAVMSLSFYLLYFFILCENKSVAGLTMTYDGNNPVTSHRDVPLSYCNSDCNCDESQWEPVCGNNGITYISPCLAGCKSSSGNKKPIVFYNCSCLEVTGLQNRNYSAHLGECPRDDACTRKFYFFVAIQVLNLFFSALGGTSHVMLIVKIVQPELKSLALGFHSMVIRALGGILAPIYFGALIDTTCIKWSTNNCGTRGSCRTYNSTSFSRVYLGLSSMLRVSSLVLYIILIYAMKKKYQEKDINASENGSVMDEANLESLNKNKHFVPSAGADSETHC

[5] = target: T3, hOATP2B1 (Homo sapiens, UniProt O94956); test: Inhibition of 3H-ES uptake in HEK293-hOATP2B1 cells; type: in vitro ADME; details: 100 μmol/L IPT, ISP; substrate 3H-ES
T3 sequence (O94956 1-709): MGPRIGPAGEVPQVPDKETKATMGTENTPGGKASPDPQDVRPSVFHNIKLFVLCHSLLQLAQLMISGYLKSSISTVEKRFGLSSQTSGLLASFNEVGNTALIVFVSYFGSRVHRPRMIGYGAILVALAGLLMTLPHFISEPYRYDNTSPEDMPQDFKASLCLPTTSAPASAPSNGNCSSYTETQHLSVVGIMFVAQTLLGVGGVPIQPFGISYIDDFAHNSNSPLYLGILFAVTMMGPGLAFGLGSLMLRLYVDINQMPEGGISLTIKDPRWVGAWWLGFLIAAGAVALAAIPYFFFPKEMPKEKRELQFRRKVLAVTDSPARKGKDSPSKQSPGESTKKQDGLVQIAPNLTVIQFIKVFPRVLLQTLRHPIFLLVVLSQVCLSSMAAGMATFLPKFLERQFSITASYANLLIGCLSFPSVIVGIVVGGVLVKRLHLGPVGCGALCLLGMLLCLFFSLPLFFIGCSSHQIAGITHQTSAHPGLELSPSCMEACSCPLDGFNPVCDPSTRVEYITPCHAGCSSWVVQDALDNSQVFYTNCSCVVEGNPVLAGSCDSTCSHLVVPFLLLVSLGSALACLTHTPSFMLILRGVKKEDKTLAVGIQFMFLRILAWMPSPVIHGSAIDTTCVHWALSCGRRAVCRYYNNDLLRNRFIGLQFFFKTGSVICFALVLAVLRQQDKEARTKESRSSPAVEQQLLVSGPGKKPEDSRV
How it was run: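 Test compounds were made as DMSO stocks (20 mmol/L, or 10 mg/mL for extract) and diluted in PBS to a final DMSO below 0.5%. Cells were exposed at 37 °C to probe plus or minus test compound. The probe was 5 μmol/L ¹⁴C-PAH for 5 min (hOAT1) or 50 nmol/L ³H-estrone sulfate for 2 min (hOAT3, hOATP2B1). Screens used 100 μmol/L (extract 100 mg/L); IC50 came from varied concentrations. Cells were then given three cold DPBS washes, lysed in 0.1 mol/L NaOH and read by scintillation counting. Data are mean ± SD, n = 3.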

SMILES	concentration of TDE in blood vs TDE alone [1]	concentration of TDE in brain vs TDE alone [1]	accumulation of TDE in kidney vs TDE alone [1]	accumulation of TDE in liver vs TDE alone [1]	inhibition to hOATP1B3 [2]	effect on the uptake of TDE in kidney slices [3]	accumulation in hOATP1B1-overexpressed cell lines compared to wild type [4]	inhibition to hOATP2B1 [5]
CC(C)=CCOc1c2occc2cc2ccc(=O)oc12 [IPT, imperatorin]	significantly enhanced	significantly enhanced	significantly decreased	significantly decreased	weak or no inhibition	significant inhibition	could largely accumulate	weak or no inhibition
CC(C)=CCOc1c2ccoc2cc2oc(=O)ccc12 [ISP, isoimperatorin]	significantly enhanced	significantly enhanced	significantly decreased	significantly decreased	weak or no inhibition	significant inhibition	could largely accumulate	weak or no inhibition
